From ChEMBL document CHEMBL2321832, “A Fluorescent Styrylquinoline with Combined Therapeutic and Diagnostic Activities against Alzheimer's and Prion Diseases” (ACS Med Chem Lett, 2013)
The source made the active and inactive calls. No cut-off for these calls is given here.

Experiments:
ScGT1 [1] = assay: Antiprion activity against scrapie prion protein (unknown origin) infected in mouse ScGT1 cells assessed as decrease in PrPSc accumulation after 5 days measured following PK digestion by Western blot analysis; type: cell-based
ScGT1 [2] = assay: Binding affinity to PK-resistant scrapie prion protein (unknown origin) aggregate in mouse ScGT1 cells at 0.25 mM measured following PK digestion by fluorescence microscopy; type: cell-based
In short: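 ScGT1 cells stained with 3·HCl at 0.25 mM after a proteinase K digestion step that removes PK-sensitive PrP^C. Uninfected GT1 cells processed the same way serve as control. Imaged by fluorescence microscopy, mainly with the FITC filter set and confirmed with the ThS filter set.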

ScGT1 [3] = assay: Binding affinity to scrapie prion protein (unknown origin) aggregate in mouse ScGT1 cells at 0.84 mM measured following denaturation with 6 M guanidinium chloride by fluorescence microscopy; type: cell-based
In short: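 Cells denatured with 6 M guanidinium chloride, then stained with 3·HCl at 0.84 mM (0.025%). Uninfected GT1 cells, with or without denaturation, serve as control. Imaged by fluorescence microscopy with FITC and ThS filter sets, nuclei counterstained with DAPI. Pattern compared with 0.025% Thioflavin S staining. A second line, ScN2a, was also used.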

[4] = Cytotoxicity against mouse ScGT1 cells assessed as cell viability at EC50 concentration after 5 days by fluorescence plate reader analysis; type: cell-based; conditions: read-out: Activity
[5] = Cytotoxicity against mouse ScGT1 cells assessed as cell viability at 10 uM after 5 days by fluorescence plate reader analysis; type: cell-based; conditions: read-out: Activity
[6] = Antiprion activity against scrapie prion protein (unknown origin) infected in mouse ScGT1 cells assessed as inhibition of PrPSc replication by ELISA; type: cell-based
[7] = Cytotoxicity against mouse ScGT1 cells assessed as cell viability at 1 uM after 5 days by fluorescence plate reader analysis; type: cell-based; conditions: read-out: Activity
[8] = molecular target: Major prion protein (Mus musculus) (UniProt P04925); assay: Inhibition of mouse PrP (23-230) fibril formation assessed as extension of lag phase at 50 uM by amyloid seeding assay
Major prion protein (Mus musculus), sequence (P04925 whole entry): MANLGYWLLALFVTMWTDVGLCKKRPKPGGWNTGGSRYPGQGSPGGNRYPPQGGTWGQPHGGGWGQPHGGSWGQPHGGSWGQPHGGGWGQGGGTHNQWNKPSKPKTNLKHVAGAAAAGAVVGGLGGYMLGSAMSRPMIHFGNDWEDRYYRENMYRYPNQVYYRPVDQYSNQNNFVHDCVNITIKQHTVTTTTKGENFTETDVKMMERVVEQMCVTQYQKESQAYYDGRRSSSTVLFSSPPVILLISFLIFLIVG

[9] = molecular target: Amyloid-beta precursor protein (Homo sapiens) (UniProt P05067); assay: Binding affinity to amyloid beta (1 to 42) (unknown origin) at 0.5 uM by fluorescence analysis
Amyloid-beta precursor protein (Homo sapiens), sequence (P05067 whole entry, the tested form may be a part): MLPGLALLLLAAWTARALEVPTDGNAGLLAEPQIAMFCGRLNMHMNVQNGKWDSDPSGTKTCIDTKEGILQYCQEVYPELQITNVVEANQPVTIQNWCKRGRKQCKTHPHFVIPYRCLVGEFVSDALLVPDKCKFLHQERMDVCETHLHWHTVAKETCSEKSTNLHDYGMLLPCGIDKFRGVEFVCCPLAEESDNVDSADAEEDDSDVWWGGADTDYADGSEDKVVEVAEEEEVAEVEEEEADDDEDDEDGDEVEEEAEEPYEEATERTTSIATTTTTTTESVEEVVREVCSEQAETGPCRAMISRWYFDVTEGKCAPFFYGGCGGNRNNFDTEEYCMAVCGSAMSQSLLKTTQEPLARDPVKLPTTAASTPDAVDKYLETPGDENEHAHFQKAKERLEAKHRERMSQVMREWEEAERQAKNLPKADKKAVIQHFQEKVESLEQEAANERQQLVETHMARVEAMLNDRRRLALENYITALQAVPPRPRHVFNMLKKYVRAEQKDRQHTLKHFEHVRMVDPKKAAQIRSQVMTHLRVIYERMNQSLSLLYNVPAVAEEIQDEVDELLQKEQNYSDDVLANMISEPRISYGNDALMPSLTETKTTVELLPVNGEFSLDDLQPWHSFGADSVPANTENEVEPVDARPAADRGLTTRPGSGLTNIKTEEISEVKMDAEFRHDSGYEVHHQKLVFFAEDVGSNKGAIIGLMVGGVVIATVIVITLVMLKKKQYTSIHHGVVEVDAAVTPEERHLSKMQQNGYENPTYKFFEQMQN

[10] = molecular target: Amyloid-beta precursor protein (Homo sapiens) (UniProt P05067); assay: Binding affinity to pre-aggregated amyloid beta (1 to 42) (unknown origin) at 25 nM by Thioflavin T-based fluorometric assay
[11] = molecular target: Amyloid-beta precursor protein (Homo sapiens) (UniProt P05067); assay: Displacement of Thioflavin-T from pre-aggregated amyloid beta (1 to 42) (unknown origin) at >25 nM by fluorometric assay
[12] = molecular target: Amyloid-beta precursor protein (Homo sapiens) (UniProt P05067); assay: Binding affinity to pre-aggregated amyloid beta (1 to 42) (unknown origin) assessed as hyperchromic effect at 5 uM by fluorescence analysis
In short: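 Emission spectra of compound (5 μM) recorded in 10 mM phosphate buffer, pH 7.4, with and without aggregated Aβ42 (3 μM).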

[13] = molecular target: Amyloid-beta precursor protein (Homo sapiens) (UniProt P05067); assay: Inhibition of amyloid beta (1 to 42) (unknown origin) fibril formation at 1:1 compound to amyloid beta ratio after 24 hrs by Thioflavin T-based fluorometric assay
[14] = Permeability of the compound assessed as diffusion from donor plate through porcine brain lipid membrane into acceptor plate at pH 7.4 by PAMPA method; type: ADME; conditions: pig, read-out: permeability
In short: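 PAMPA permeability (Pe) reported as mean ± SD of two experiments. CNS+ assigned when Pe > 3.74 × 10⁻⁶ cm s⁻¹; CNS+/− when Pe lies between 3.74 × 10⁻⁶ and 1.50 × 10⁻⁶ cm s⁻¹.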

SMILES: Cc1ccc2nc(/C=C/c3ccc(N)cc3)ccc2c1
- inhibition (ScGT1 [1]): Dose-dependent effect
- Activity (ScGT1 [2]): Active
- Activity (ScGT1 [3]): Active
- viability at 120 h [4]: 94.6%
- viability at 120 h, 10 µM [5]: 60%
- EC50 [6]: 500 nM
- viability at 120 h, 1 µM [7]: > 90%
- TIME [8]: > 70 h
- Activity [9]: Active
- Activity [10]: Active
- Activity [11]: Active
- Activity [12]: Active
- inhibition ([13]; concentration not given here): 42.4%
- Papp [14]: 23.1 ×10⁻⁶ cm/s

SMILES: Cc1ccc2nc(/C=C/c3ccccc3)ccc2c1
- inhibition (ScGT1 [1]): Dose-dependent effect
- viability at 120 h [4]: 90.5%
- EC50 [6]: 500 nM
- viability at 120 h, 1 µM [7]: > 90%
- TIME [8]: > 70 h
- inhibition [13]: inactive
- Papp [14]: 3 ×10⁻⁶ cm/s

SMILES: CCN(CC)CCCC(C)Nc1c2ccc(Cl)cc2nc2ccc(OC)cc12 (centres undefined) [QUINACRINE]
- viability at 120 h [4]: 100%
- EC50 [6]: 400 nM

SMILES: O=C(CN1CCCC1)Nc1ccc(Cc2ccc(NC(=O)CN3CCCC3)cc2)cc1
- inhibition (ScGT1 [1]): Dose-dependent effect
- viability at 120 h [4]: 93.4%
- EC50 [6]: 1500 nM

SMILES: COc1ccc2nc(/C=C/c3ccccc3)ccc2c1
- inhibition (ScGT1 [1]): Dose-dependent effect
- viability at 120 h [4]: 74.9%
- EC50 [6]: 700 nM
- viability at 120 h, 1 µM [7]: 60%
- TIME [8]: > 70 h
- inhibition [13]: inactive
- Papp [14]: 8.5 ×10⁻⁶ cm/s

SMILES: COc1cc(/C=C/C(=O)CC(=O)/C=C/c2ccc(O)c(OC)c2)ccc1O
- inhibition ([13]; concentration not given here): 73%
